The values below come from paper PMC6489498 (Inorganic chemistry, 2017).

Series [1] can be described thus: MBP hydroxyl pKa from pH-dependent optical spectra. Format: physicochemical.
Series [2] deals with ZnCA. The settings on record: with ZnCA; ref 7 (Martin, et al); cited from earlier work.
The subject of series [3] is CoCA. The class given is physicochemical, bovine. The settings on record: calculated from first addition (3.75 μM MBP) to 38 μM CoCA; thione coordinated. The method in brief: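 UV-vis titration of 38 μM CoCA with MBP in 50 mM phosphate, pH 7.5. ΔA of protonated and deprotonated bands converted to concentrations using the εOH–εO− difference, then to mole fractions vs MBP added. Effective pKa calculated from the first addition (3.75 μM), […]. Shift expressed relative to the free-MBP hydroxyl pKa.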

[4] abbreviates: solution of the free MBP, pH varied (UV-vis optical spectra).

Where two headings read alike, the source gives them in different places.

One may read the pKa as the pH at which an ionisable group is half protonated. As usually defined, the Ki is a measure of affinity in units of concentration, obtained from inhibition or displacement. As to `Cc1cc(=S)c(O)co1` [ATM, 5-hydroxy-2-methyl-4H-pyran-4-thione], the pKa is 8.3 in series [1] and approximately 8.3 in series [1] (setting [4]). Moreover, the “deprotonated form present at physiological pH” value in series [1] (expected from pKa) is reported as ~ 15%. In series [2], the Ki is 650 µM. Moreover, the “effective pKa” value in series [3] is 7.6.
With `Cc1occc(=S)c1O` [TM, 3-hydroxy-2-methyl-4H-pyran-4-thione], the pKa in series [1] was 9; in series [1] (setting [4]), approximately 9. For the same compound, in series [2], the inhibitory constant (Ki) was 1400 µM. For the same compound, the “effective pKa” value in series [3] is recorded as 8.3.
`Oc1coccc1=S` [TPMA, 3-hydroxy-4H-pyran-4-thione]: the pKa was 9.5 in series [1] and approximately 9.5 in series [1] (setting [4]). Also, the inhibitory constant (Ki) in series [2] was 1100 µM. In addition, in series [3], the “effective pKa” value was 8.4.
